Active and inactive are the calls of the source. No cut-off for these calls is given here.
What was measured:
[1] = system: MDA-MB-231; assay: Induction of apoptosis in human MDA-MB-231 cells assessed as decrease in Rb phosphorylation incubated for 48 hrs by Western blot analysis; assay type: functional, cell-based
Procedure, shortened: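 Cells were treated for 48 h, washed three times with PBS, and lysed in RIPA buffer. Immunoblots used anti-Rb, anti-phospho-Rb, anti-Ki67 and anti-Bcl-2 (each 1:1000), with β-actin as loading control.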

[2] = system: SiHa; assay: Induction of apoptosis in human SiHa cells assessed as decrease in Ki67 expression at 40 to 80 nM incubated for 48 hrs by Western blot analysis; assay type: functional, cell-based
Procedure, shortened: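 Cancer cells were exposed to graded concentrations for 48 h, washed three times in PBS and lysed in RIPA buffer. Immunoblots were probed with anti-Rb, anti-phospho-Rb, anti-Ki67 and anti-Bcl-2, each at 1:1000. β-actin served as loading control.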

[3] = AUMC (0 to t) in Sprague-Dawley rat at 10 mg/kg at 10 mg/kg, po by HPLC-MS analysis; assay type: ADME, organism-based; details: in vivo
Procedure, shortened: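 Rats fitted with jugular vein catheters for serial blood sampling. Compound dissolved in saline with 5% (v/v) DMSO and given as a single 10 mg/kg dose iv or po after an overnight fast, n = 5 per group. Plasma isolated at once and measured by HPLC with tandem MS detection. Parameters derived by noncompartmental fitting.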

[4] = biological target: Serine/threonine-protein kinase BRSK2 (Homo sapiens) (UniProt Q8IWQ3); assay: Inhibition of recombinant human BRSK2 (2 to end residues) at 1 uM using KKLNRTLSFAEPG as substrate incubated for 40 mins in presence of [gamma-33P]-ATP by scintillation counting method relative to control
Procedure, shortened: (§1)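 Kinase panel profiling at 1 μM performed by Eurofins KinaseProfiler; percent inhibition reported as mean of two independent experiments.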

[5] = system: Tyrosine-protein kinase BTK (Homo sapiens), Q06187 [R28H]; assay: Inhibition of recombinant full length human BTK R28H mutant at 1 uM using LSNLYHQGKFLQT as substrate incubated for 40 mins in presence of [gamma-33P]-ATP by scintillation counting method relative to control
Procedure, shortened: (§2)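 Tested at a single 1 uM in an outsourced commercial kinase-profiling panel, read as percent inhibition. Each value is the mean of two independent experiments.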

[6] = biological target: RAF proto-oncogene serine/threonine-protein kinase (Homo sapiens) (UniProt P04049); assay: Inhibition of recombinant human cRaf (306 to end residues) at 1 uM using unactive MEK1 as substrate incubated for 40 mins in presence of [gamma-33P]-ATP by scintillation counting method relative to control
[7] = biological target: Myotonin-protein kinase (Homo sapiens) (UniProt Q09013); assay: Inhibition of recombinant human DMPK (1 to 549 residues) at 1 uM using KKSRGDYMTMQIG as substrate incubated for 40 mins in presence of [gamma-33P]-ATP by scintillation counting method relative to control; procedure, shortened: as §1
[8] = biological target: Ephrin type-B receptor 1 (Homo sapiens) (UniProt P54762); assay: Inhibition of recombinant human EPhB1 (564 to end residues) at 1 uM using KVEKIGEGTYGVVYK as substrate incubated for 40 mins in presence of [gamma-33P]-ATP by scintillation counting method relative to control
[9] = biological target: MAP kinase-activated protein kinase 3 (Homo sapiens) (UniProt Q16644); assay: Inhibition of recombinant human MAPKAPK3 (2 to end residues) at 1 uM using KKLNRTLSVA as substrate incubated for 40 mins in presence of [gamma-33P]-ATP by scintillation counting method relative to control; procedure, shortened: as §2
[10] = biological target: MAPK/MAK/MRK overlapping kinase (Homo sapiens) (UniProt Q9UQ07); assay: Inhibition of recombinant human MOK (1 to 343 residues) at 1 uM using RSRSRSRSRSRSRSR as substrate incubated for 40 mins in presence of [gamma-33P]-ATP by scintillation counting method relative to control
[11] = biological target: Macrophage-stimulating protein receptor (Homo sapiens) (UniProt Q04912); assay: Inhibition of recombinant human RON (983 to end residues) at 1 uM using GGMEDIYFEFMGGKKK as substrate incubated for 40 mins in presence of [gamma-33P]-ATP by scintillation counting method relative to control
[12] = biological target: Mitogen-activated protein kinase 11 (Homo sapiens) (UniProt Q15759); assay: Inhibition of recombinant human full length SAPK2b at 1 uM using myelin basic protein as substrate incubated for 40 mins in presence of [gamma-33P]-ATP by scintillation counting method relative to control
Procedure, shortened: (§3)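 Single-point inhibition at 1 uM measured in a commercial kinase profiling panel (KinaseProfiler); each value is the mean of two independent experiments.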

[13] = biological target: Testis-specific serine/threonine-protein kinase 3 (Homo sapiens) (UniProt Q96PN8); assay: Inhibition of recombinant human full length TSSK3 at 1 uM using AMARAASAAALARRR as substrate incubated for 40 mins in presence of [gamma-33P]-ATP by scintillation counting method relative to control; procedure, shortened: as §3
[14] = biological target: Serine/threonine-protein kinase 32C (Homo sapiens) (UniProt Q86UX6); assay: Inhibition of recombinant human full length STK32C at 1 uM using casein as substrate incubated for 40 mins in presence of [gamma-33P]-ATP by scintillation counting method relative to control
[15] = system: Angiopoietin-1 receptor (Homo sapiens), Q02763 [R849W]; assay: Inhibition of recombinant human TIE2 R849W mutant (771 to end residues) at 1 uM using EFPIYDFLPAKKK as substrate incubated for 40 mins in presence of [gamma-33P]-ATP by scintillation counting method relative to control
[16] = biological target: Serine/threonine-protein kinase ULK3 (Homo sapiens) (UniProt Q6PHR2); assay: Inhibition of recombinant human full length ULK3 at 1 uM using casein as substrate incubated for 40 mins in presence of [gamma-33P]-ATP by scintillation counting method relative to control
[17] = system: T47D; assay: Induction of cell cycle arrest in human T47D cells assessed as accumulation in G2/M phase at 40 nM incubated for 36 hrs by propidium iodide staining based flow cytometry; assay type: functional
Procedure, shortened: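 Cells were treated with graded concentrations for 36 h, then fixed overnight in 70% ice-cold ethanol at 4°C and resuspended in PBS. Staining used 50 µg/ml PI plus 5 µg/ml RNase at 37°C for 30 min. DNA content was analysed by FACS to give G0/G1, S and G2/M fractions.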

[18] = system: HeLa; assay: Antiproliferative activity against human HeLa cells assessed as reduction in cell viability at 80 nM incubated for 48 hrs by EdU staining based laser scanning confocal microscopy; assay type: functional
Procedure, shortened: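 Cells, 5×10^4, were seeded in 24-well plates and treated for 48 h. They were then labeled using an EdU Apollo 488 imaging kit with Hoechst 33342 nuclear stain and imaged by laser scanning confocal microscopy. Percent EdU-positive cells = EdU-positive/Hoechst-stained × 100%.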

[19] = biological target: T1, Vascular endothelial growth factor receptor 2 (Homo sapiens, UniProt P35968); details: HUVEC, 40 nM
[20] = biological target: T1, Vascular endothelial growth factor receptor 2; details: HUVEC, 40 nM; remark: listed apart in the source

T1 sequence (P35968 whole entry): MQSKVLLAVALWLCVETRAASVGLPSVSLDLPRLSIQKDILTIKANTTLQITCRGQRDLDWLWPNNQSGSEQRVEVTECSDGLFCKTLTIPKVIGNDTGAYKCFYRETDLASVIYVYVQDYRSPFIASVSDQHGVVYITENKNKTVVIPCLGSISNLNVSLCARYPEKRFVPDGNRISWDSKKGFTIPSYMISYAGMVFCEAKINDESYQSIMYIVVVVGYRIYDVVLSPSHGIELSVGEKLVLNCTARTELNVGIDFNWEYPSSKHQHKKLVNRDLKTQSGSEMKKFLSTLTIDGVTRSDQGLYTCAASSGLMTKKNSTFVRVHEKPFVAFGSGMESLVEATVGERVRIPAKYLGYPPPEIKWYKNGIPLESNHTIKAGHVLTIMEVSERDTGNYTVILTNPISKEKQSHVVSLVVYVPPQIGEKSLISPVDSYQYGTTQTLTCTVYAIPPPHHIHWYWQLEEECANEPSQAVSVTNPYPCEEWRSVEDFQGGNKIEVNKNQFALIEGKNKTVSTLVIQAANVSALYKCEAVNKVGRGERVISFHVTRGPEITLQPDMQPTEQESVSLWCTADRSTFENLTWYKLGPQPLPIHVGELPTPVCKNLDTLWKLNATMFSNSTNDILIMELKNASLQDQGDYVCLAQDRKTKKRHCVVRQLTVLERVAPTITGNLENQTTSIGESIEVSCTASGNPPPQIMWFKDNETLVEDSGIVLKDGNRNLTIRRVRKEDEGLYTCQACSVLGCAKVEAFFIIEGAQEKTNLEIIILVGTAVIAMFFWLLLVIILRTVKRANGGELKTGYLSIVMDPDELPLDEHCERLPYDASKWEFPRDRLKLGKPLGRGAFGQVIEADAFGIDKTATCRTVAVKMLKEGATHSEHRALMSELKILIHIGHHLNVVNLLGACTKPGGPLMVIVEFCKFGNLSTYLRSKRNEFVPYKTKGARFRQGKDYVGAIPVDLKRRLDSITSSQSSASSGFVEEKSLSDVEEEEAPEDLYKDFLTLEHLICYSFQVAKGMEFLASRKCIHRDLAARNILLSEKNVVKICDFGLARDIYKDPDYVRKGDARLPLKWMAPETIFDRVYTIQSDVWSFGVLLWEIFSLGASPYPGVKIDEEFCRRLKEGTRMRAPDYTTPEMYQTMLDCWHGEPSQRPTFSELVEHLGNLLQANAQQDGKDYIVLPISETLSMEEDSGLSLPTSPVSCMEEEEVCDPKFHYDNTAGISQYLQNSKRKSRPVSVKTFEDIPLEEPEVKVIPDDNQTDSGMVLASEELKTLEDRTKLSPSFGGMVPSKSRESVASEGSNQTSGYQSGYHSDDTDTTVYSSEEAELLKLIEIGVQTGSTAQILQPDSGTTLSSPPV
MAPK/MAK/MRK overlapping kinase (Homo sapiens), sequence (Q9UQ07 whole entry, the tested form may be a part): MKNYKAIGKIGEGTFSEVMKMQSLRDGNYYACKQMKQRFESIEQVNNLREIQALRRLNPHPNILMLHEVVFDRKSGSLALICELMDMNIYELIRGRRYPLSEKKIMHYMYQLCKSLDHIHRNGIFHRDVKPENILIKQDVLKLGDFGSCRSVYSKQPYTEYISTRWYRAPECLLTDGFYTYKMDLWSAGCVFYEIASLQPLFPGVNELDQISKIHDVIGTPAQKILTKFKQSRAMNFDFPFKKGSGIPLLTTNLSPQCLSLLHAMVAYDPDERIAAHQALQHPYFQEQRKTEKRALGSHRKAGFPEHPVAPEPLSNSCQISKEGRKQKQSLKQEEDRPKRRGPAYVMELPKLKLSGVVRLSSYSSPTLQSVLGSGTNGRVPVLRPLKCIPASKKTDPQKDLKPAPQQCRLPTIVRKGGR
Serine/threonine-protein kinase ULK3 (Homo sapiens), sequence (Q6PHR2 whole entry): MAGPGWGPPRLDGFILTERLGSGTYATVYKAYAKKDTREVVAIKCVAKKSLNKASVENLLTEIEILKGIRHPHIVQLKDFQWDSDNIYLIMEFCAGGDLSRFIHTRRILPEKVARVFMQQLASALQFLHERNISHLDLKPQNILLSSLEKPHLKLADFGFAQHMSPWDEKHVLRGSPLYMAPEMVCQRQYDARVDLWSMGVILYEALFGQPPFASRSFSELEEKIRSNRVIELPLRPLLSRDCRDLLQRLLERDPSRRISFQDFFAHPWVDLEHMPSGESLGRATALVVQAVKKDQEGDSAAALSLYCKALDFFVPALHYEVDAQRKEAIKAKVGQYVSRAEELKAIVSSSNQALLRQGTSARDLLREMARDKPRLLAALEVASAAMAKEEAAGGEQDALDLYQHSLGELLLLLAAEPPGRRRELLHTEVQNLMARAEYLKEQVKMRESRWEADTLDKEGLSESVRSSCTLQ
Angiopoietin-1 receptor (Homo sapiens), Q02763 [R849W], sequence (Q02763 whole entry R849W): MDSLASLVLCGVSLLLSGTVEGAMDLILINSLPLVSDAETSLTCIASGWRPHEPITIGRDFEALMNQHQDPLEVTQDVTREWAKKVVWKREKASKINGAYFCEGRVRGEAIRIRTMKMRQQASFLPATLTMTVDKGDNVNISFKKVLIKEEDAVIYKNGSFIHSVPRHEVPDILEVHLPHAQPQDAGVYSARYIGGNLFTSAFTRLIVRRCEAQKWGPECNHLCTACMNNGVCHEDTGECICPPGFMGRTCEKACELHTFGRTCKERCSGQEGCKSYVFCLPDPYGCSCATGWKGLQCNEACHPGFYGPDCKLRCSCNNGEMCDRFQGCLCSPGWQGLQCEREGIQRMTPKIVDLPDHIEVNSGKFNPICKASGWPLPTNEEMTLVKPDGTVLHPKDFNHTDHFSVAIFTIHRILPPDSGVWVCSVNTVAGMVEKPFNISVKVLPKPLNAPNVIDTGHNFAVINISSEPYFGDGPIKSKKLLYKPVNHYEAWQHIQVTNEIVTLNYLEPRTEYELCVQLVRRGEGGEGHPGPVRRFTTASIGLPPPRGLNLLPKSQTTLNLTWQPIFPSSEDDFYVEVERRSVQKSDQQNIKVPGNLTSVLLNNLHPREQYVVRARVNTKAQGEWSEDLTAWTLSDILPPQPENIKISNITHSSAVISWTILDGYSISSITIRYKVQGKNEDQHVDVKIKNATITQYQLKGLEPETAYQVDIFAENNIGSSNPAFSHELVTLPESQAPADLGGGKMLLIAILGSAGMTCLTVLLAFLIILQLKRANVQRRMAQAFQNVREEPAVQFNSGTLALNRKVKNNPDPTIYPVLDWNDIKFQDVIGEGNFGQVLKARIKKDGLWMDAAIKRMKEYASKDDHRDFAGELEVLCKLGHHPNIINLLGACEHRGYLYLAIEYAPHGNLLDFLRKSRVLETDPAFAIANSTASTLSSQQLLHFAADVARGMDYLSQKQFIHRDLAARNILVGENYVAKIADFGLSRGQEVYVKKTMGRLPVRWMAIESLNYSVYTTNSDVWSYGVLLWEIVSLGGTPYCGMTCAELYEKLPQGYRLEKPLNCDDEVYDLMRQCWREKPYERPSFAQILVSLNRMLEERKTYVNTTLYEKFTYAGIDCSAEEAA
RAF proto-oncogene serine/threonine-protein kinase (Homo sapiens), sequence (P04049 whole entry, the tested form may be a part): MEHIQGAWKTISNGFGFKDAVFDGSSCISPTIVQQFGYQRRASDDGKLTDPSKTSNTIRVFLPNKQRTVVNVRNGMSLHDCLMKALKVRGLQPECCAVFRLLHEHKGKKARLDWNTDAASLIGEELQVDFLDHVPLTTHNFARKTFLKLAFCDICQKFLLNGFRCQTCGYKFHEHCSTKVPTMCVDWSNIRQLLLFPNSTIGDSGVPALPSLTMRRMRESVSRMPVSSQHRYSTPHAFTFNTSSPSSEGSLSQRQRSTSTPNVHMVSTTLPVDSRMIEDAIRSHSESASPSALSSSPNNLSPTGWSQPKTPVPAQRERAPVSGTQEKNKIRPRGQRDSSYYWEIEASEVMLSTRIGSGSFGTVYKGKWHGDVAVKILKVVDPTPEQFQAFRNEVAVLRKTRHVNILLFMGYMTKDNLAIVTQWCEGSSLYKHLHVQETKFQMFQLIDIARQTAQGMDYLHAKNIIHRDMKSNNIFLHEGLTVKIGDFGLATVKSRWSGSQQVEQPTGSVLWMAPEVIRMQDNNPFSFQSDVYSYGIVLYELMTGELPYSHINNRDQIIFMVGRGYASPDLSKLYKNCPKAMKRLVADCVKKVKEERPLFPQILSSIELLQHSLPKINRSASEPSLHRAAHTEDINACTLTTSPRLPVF
Serine/threonine-protein kinase BRSK2 (Homo sapiens), sequence (Q8IWQ3 whole entry): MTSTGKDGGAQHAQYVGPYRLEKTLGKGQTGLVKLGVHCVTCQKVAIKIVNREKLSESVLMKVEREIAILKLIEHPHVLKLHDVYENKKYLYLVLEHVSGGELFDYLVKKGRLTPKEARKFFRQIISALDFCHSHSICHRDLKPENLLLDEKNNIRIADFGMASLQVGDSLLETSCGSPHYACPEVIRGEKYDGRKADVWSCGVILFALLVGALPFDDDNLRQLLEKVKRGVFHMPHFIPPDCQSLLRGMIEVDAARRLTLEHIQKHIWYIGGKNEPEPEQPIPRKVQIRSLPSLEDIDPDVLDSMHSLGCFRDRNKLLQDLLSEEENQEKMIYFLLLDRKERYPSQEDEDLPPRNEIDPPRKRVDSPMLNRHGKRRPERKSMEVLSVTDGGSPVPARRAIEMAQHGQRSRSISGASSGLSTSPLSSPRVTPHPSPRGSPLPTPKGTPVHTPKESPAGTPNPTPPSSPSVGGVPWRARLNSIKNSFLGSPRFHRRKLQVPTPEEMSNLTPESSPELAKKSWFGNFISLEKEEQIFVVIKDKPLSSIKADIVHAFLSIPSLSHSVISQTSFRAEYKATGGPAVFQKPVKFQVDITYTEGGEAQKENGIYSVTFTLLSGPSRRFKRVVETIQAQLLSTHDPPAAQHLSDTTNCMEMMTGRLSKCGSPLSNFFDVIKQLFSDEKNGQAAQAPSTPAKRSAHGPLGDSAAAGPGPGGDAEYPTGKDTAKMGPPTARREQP
Testis-specific serine/threonine-protein kinase 3 (Homo sapiens), sequence (Q96PN8 whole entry): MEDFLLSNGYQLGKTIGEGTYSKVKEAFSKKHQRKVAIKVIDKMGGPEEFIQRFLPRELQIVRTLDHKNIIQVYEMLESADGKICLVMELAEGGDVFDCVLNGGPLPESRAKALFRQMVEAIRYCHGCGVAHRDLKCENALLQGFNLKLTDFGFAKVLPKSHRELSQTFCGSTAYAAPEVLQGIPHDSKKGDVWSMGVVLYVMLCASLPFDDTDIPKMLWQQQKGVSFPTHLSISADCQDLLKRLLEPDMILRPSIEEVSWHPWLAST

| inhibition [19] | inhibition [20] | Structure (SMILES) | Activity [1] | Activity [2] | AUMCt [3] | inhibition [4] | inhibition [5] | inhibition [6] | inhibition [7] | inhibition [8] | inhibition [9] | inhibition [10] | inhibition [11] | inhibition [12] | inhibition [13] | inhibition [14] | inhibition [15] | inhibition [16] | Activity [17] | inhibition [18] |
| --- | --- | --- | --- | --- | --- | --- | --- | --- | --- | --- | --- | --- | --- | --- | --- | --- | --- | --- | --- | --- |
|  |  | Cc1ccc(NC(=O)C2(C(=O)Nc3ccc(Nc4ncc(F)c(-c5cc(F)c6nc(C)n(C(C)C)c6c5)n4)cc3)CC2)cc1 | Dose-dependent effect | Active | 21 mg/L.hr | 54% | 0% | 31% | 10% | 66% | 0% | 25% | 54% | 0% | 0% | 5% | 57% | 37% |  |  |
| Active | Active | COc1cc2nccc(Oc3ccc(NC(=O)C4(C(=O)Nc5ccc(F)cc5)CC4)cc3)c2cc1OC [CABOZANTINIB] |  |  |  |  |  |  |  |  |  |  |  |  |  |  |  |  | Active | Active |

— ChEMBL document CHEMBL4406821, “Novel dual inhibitors targeting CDK4 and VEGFR2 synergistically suppressed cancer progression and angiogenesis” (Eur J Med Chem, 2019)
